Reference: ChEMBL document CHEMBL4033696, “Repurposing of Proton Pump Inhibitors as first identified small molecule inhibitors of endo-β-N-acetylglucosaminidase (ENGase) for the treatment of NGLY1 deficiency, a rare genetic disease” (Bioorg Med Chem Lett, 2017)
Active and inactive are the calls of the source. The rule behind the calls is not given here. Residues, ends and D or L forms follow the SMILES beside them. *: point of attachment. Cbz = O=C(OCc1ccccc1)*

Molecular target: T1, Cytosolic endo-beta-N-acetylglucosaminidase (Homo sapiens) (UniProt Q8NFI3)
T1 sequence (whole entry): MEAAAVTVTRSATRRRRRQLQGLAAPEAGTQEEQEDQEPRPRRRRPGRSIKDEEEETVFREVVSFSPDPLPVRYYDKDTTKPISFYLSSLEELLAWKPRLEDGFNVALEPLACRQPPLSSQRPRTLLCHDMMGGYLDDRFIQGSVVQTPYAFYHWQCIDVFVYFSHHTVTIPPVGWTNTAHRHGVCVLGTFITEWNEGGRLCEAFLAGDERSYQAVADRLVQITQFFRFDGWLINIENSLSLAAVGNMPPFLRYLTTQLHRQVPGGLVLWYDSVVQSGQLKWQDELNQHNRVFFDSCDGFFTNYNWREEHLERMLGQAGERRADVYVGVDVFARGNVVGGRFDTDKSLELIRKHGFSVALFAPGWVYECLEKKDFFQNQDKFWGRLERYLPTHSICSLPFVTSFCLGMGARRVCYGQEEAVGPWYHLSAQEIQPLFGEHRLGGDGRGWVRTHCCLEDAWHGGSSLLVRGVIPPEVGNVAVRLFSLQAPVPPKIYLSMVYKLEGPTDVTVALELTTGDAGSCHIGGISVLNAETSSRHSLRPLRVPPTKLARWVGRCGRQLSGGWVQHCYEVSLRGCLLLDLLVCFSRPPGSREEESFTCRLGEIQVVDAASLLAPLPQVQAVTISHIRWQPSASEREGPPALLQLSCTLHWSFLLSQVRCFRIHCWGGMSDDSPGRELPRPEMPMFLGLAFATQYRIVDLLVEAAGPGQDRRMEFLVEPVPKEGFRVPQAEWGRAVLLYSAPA
Test: Inhibition of recombinant human C-MYC/DDK-tagged ENGase expressed in HEK293T cells at 100 uM using heat inactivated bovine ribonuclease B as substrate pretreated for 15 mins followed by substrate addition after 90 mins by SDS-PAGE analysis
Conditions: HEK-293T
Outline: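 Recombinant human ENGase incubated with ribonuclease B substrate and test compound at 100 μM as a single-concentration screen. Reactions were then heat-inactivated and resolved on 12% SDS-PAGE as an electrophoretic mobility shift assay. Bands were stained with Coomassie blue R-250 and quantified by densitometry.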

Question: CCNC1=N[C@H]2[C@H](O)[C@@H](O)[C@H](CO)O[C@H]2S1 was tested. Which inhibition did it give?
Answer: inactive

Question: How did the inhibition turn out when CC(C)C[C@H](NC(=O)CNC(=O)c1cc(Cl)ccc1Cl)B(O)O was run?
Answer: inactive

Question: CC(C)C[C@@H](C=O)NC(=O)[C@H](CC(C)C)NC(=O)[C@H](CC(C)C)NC(=O)OCc1ccccc1 (Cbz-Leu-Leu-Leu-aldehyde) was tested. Which inhibition did it give?
Answer: inactive

Question: For CNCC[C@@H](Oc1ccccc1C)c1ccccc1, which inhibition is on record?
Answer: inactive

Question: Which inhibition does the source give for CC(=O)Nc1nnc(S(N)(=O)=O)s1 here?
Answer: inactive

Question: With N=C(N)NC(=O)Cc1c(Cl)cccc1Cl as the compound, how does the inhibition read?
Answer: inactive

Question: For Clc1cccc(Cl)c1NC1=NCCN1, which inhibition is on record?
Answer: inactive

Question: How did the inhibition turn out when CN1CCc2nc(C(=O)N[C@@H]3C[C@@H](C(=O)N(C)C)CC[C@@H]3NC(=O)C(=O)Nc3ccc(Cl)cn3)sc2C1 was run?
Answer: inactive

Molecular target: T2, Cytosolic endo-beta-N-acetylglucosaminidase (Homo sapiens, UniProt Q8NFI3)
T2 sequence (Q8NFI3 whole entry): T1 sequence (whole entry)
Test: (§1) Inhibition of recombinant human C-MYC/DDK-tagged ENGase expressed in HEK293T cells using heat inactivated bovine ribonuclease B as substrate pretreated for 15 mins followed by substrate addition after 90 mins by SDS-PAGE analysis
Design: species or system HEK-293T
Conditions: not given
Outline: (§2)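 Electrophoretic mobility shift assay: recombinant human ENGase with ribonuclease B and inhibitor at various concentrations, heat-inactivated, run on 12% SDS-PAGE, Coomassie R-250 staining, band densitometry. IC50 came either from 8-dose curves in three independent experiments or was estimated from four concentrations in two independent experiments.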

Question: With COCCCOc1ccnc(C[S+]([O-])c2nc3ccccc3[nH]2)c1C (stereo not given) [RABEPRAZOLE] as the compound, how does the IC50 read?
Answer: 4.47 µM

Question: How did the IC50 turn out when COc1ccc2[nH]c([S+]([O-])Cc3ncc(C)c(OC)c3C)nc2n1 (stereo not given) [TENATOPRAZOLE] was run?
Answer: 20 µM

Question: COc1ccc2[nH]c([S+]([O-])Cc3ncc(C)c(OC)c3C)nc2c1 (stereo not given) [OMEPRAZOLE] was tested. Which IC50 did it give?
Answer: 25 µM

Question: For Cc1c(OCC(F)(F)F)ccnc1C[S@@+]([O-])c1nc2ccccc2[nH]1 [DEXLANSOPRAZOLE], which IC50 is on record?
Answer: 25 µM

Question: Cc1c(OCC(F)(F)F)ccnc1C[S+]([O-])c1nc2ccccc2[nH]1 (stereo not given) [LANSOPRAZOLE] was tested. Which IC50 did it give?
Answer: 24.4 µM

Molecular target: T1, Cytosolic endo-beta-N-acetylglucosaminidase (Homo sapiens)
Test: as §1
Conditions: HEK-293T
Outline: as §2

Question: With COc1ccc2[nH]c([S@@+]([O-])Cc3ncc(C)c(OC)c3C)nc2c1 as the compound, how does the inhibition read?
Answer: inactive

Question: How did the inhibition turn out when COc1ccnc(C[S+]([O-])c2nc3cc(OC(F)F)ccc3[nH]2)c1OC (stereo not given) was run?
Answer: inactive
